Measurements as given in the EternaBench riboswitch data.

Tested on: MS2 coat protein
Assay: apparent Kd, MS2 coat protein; higher = weaker binding; RNA-MaP array; FMN 200 µM where present
In short: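 Designs on Illumina sequencing-chip clusters, transcribed by stalled E. coli RNA polymerase, were exposed to SNAP-549-labelled MS2 coat protein in doubling steps from 0.7 or 1.5 nM up to 3 µM, without and then with constant ligand. The buffer held 100 mM Tris-HCl pH 7.5, 80 mM KCl, 4 mM MgCl2, BSA, DTT, yeast tRNA and Tween-20. Apparent Kd values are medians of filtered per-cluster binding-curve fits to green signal normalised to red-channel RNA signal and control-cluster median Fmax.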

[1] = designed as: OFF switch for flavin mononucleotide, no ligand
[2] = ligand present: flavin mononucleotide, designed as: OFF switch for flavin mononucleotide
[3] = designed as: ON switch for flavin mononucleotide, no ligand
[4] = ligand present: flavin mononucleotide, designed as: ON switch for flavin mononucleotide

Sequence | apparent Kd [1] [nM] | apparent Kd [2] [nM] | apparent Kd [3] [nM] | apparent Kd [4] [nM]
GGUUGUCAAAGACAACCUUAACGAACAUGAGGAUCACCCAUGUAGGAUAUGCUACUCAAAGAGUAGCAGAAGGACAUGUGUCUU | 30.8 | 156 | – | –
AGAUAUGAUGCAGGAUAUCUAUCUUGAAUGAGGAGAGAAGGGCAAGCAGAGACAUAAGCCUUAUUACAUGAGGAUCACCCAUGU | 10.2 | 7.9 | – | –
UUUUUACAUGAGGAUCACCCAUGUGAGGAUAUGGAUUCGCUGGCCGUAGCCAGUGGAUCCAGAAGGCGCAUGAU | 82.7 | 280 | – | –
UGAACUAUGUAGAAGGCCCACAUUAAUAUGUAGGGAGGAUAUACAUGAGGAUCACCCAUGUGAAGAGCAAGAGGGUUUAACAGA | 112 | 143 | – | –
AGUCAUACAGGAUAUACAUGAGGAUCACCCAUGUAUAUCCAAAAUGGGUGAUCCUCAUGUAGAAGGGUAUGACA | 10.3 | 10.5 | – | –
UUCCUCAUAACAUGAGGAUCACCCAUGUAUUAAUAGAUAACUGAGGAUAUACUAAUAAUGUUUAUGUAGAAGGCAGAUACAGAU | 49.6 | 106 | – | –
UCUGGGUCUGUGAGGAUAUUGGGUCUGAAAGGGCUCGAGAAGGCACAUGAGGAUCACCCAUGUAAGGGCUCGGG | 27.6 | 21.6 | – | –
CCGAUAAUAGGACAGGAUAUGACUGUCGUCACAUGAGGAUCACCCAUGUCCCGGCAAUGCCACCGUUAGAAGGGUCCUAUCUCGA | – | – | 14.9 | 14.6
CGAUAACAUAGUUAUCCGUAACGGACAUGAGGAUCACCCAUGUAGGAUAUGUUACUCAACGAGUAACAGAAGGACAUGAGUCCU | 11.8 | 54 | – | –
AUCAUCUUAUCAGGAUAUGCGUGUCGACGAAAGUAGACAAUCUUGAUAACAUGAGGAUCACCCAUGUAGAAGGGAUGAGAUGAU | 46.6 | 40.2 | – | –
GGCUGGUGAGCAGGAUAUGGUCGUGCCUUUGUUCGUGGUCCCACAUGAGGAUCACCCAUGUUCGACCAGAAGGGCUGACUUGAG | 31 | 18.9 | – | –
CCGUUCUGAGGAUAUCCACCCUCAUACAUGAGGAUCACCCAUGUUCACCCUUGGGUUCCCGGAGAAGGCAGUUUUC | 232 | 467 | – | –
AGUGUCAUCGAGAAGGCCUUGACAUGAGGAUCACCCAUGUUGUAACAUGGGAGGAUAUCGAUGAUACAGCUACGUUUCGUAGCA | – | – | 625 | 47.3
AGUCGGUUCUUUUAACAUGAGGAUCACCCAUGUAUUUGCAACUAGGAUAUCGAUAAUUAUUUCGUCGAGAAGGAGUAUACAUAA | 24.2 | 38.5 | – | –
AGCGAGCUAGGAUAUACAUGAGGAUCACCCAUGUCUUUUUAGUACUACGGUGGAAGAUGUAGAAGGAGUGAGAA | 95.1 | 68.3 | – | –
GAGACGUCAGGAUAUCUGAUGUCUAACUUCGGUUAGACAUCAGAGAAGGGACAUGAGGAUCACCCAUGUCUCAA | 16.9 | 12.1 | – | –
UGAGCUACAGGAUAUACGUGACGACCGUGAGGUCGAAGGUUACAUGAGGAUCACCCAUGUAGAAGGGUAGUUCU | 148 | 148 | – | –
UAUUUAUAGCAAGGAUAUGAUUAUUAUUAUUUAUCAGAAGGUGCACAUGAGGAUCACCCAUGUUUUACAAUUUGUAAUUUAAUU | 38.6 | 25.1 | – | –
GGAGGACAUGAGGAUCACCCAUGUGGAUGAUCGCUAGGAUAUGCGUGCGGGAGGAGUGGUGCAGAAGGAGUGGGAU | – | – | 350 | 272
AUUGUAUGGGAAGGAUAUAGAAUAUUAUUUUAACAUGAGGAUCACCCAUGUAACCUUAUGUGUAGCUAGAAGGUCCGUUUAUUA | 131 | 157 | – | –
GUACAGAAGGAGAAGGGCUAGGAGGUCCAGCUUAUGUGUGUUGCAACAUGAGGAUCACCCAUGUAGCAGGAUAUCCUUUGUACA | 41.1 | 440 | – | –
AUUAUGACCGAGUAAAGCUUCAAAACAUGAGGAUCACCCAUGUAGGAUAUCAGCACGAUAAGUGCUGAGAAGGACAUCUCGGUC | 14.3 | 15.1 | – | –
GCCAGGAUGUGAGGAUAUGCUGAGGAUACCUCAGCAGAAGGCACAUGAGGAUCACCCAUGUACACUUAUCAUAAAUACCCUGGC | 13.5 | 18.1 | – | –
